Measured values: ChEMBL document CHEMBL1138195, “Highly chiral muscarinic ligands: the discovery of (2S,2'R,3'S,5'R)-1-methyl-2-(2-methyl-1,3-oxathiolan-5-yl)pyrrolidine 3-sulfoxide methyl iodide, a potent, functionally selective, M2 partial agonist” (J Med Chem, 2006)

How the values were obtained:
[1] = target: T1, Muscarinic acetylcholine receptor M5 (Homo sapiens, UniProt P08912); assay: Binding affinity to cloned human muscarinic M5 receptor expressed in CHO cells; assay type: cell-based
T1 sequence (P08912 whole entry): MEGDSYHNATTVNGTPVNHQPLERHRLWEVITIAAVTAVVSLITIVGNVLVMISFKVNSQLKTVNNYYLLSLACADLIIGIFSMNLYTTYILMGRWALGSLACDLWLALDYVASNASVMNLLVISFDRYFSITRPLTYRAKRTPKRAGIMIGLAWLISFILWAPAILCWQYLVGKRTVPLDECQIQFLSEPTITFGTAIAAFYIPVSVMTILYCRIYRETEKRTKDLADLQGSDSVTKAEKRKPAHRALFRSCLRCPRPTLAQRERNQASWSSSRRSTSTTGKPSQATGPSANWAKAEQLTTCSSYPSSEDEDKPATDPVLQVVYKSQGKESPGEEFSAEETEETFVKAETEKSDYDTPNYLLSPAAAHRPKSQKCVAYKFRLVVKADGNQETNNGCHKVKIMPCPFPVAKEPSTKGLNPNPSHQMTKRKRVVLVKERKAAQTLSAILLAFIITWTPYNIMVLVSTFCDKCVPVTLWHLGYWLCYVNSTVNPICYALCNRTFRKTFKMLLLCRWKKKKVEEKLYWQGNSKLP
Procedure, shortened: (§1)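 Membranes from CHO cells stably expressing human hm2, hm4 or hm5 receptors, at 70, 50 and 25 µg/mL protein respectively. 0.2 nM [3H]NMS displaced by unlabelled ligand for 120 min at room temperature, in 25 mM sodium phosphate with 5 mM MgCl2, pH 7.4. Rapid filtration, then scintillation counting. Mean of at least three experiments.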

[2] = target: T2, Muscarinic acetylcholine receptor M1 (Homo sapiens, UniProt P11229); assay: Binding affinity to cloned human muscarinic M1 receptor expressed in CHO cells; assay type: cell-based
T2 sequence (P11229 whole entry): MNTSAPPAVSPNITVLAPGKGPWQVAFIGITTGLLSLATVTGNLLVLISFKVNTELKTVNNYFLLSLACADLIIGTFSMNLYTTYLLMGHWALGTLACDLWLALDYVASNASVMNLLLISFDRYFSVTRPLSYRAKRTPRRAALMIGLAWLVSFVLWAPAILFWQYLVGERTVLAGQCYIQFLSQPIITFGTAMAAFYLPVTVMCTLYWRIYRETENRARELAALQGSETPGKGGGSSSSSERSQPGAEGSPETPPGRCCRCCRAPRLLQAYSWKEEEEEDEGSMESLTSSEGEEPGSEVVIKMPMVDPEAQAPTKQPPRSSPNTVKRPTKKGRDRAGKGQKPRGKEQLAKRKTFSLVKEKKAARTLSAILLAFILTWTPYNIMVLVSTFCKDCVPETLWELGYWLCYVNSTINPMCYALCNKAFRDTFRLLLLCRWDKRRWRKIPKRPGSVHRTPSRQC

[3] = target: T3, Muscarinic acetylcholine receptor M2 (Homo sapiens, UniProt P08172); assay: Binding affinity to cloned human muscarinic M2 receptor expressed in CHO cells; assay type: cell-based; procedure, shortened: as §1
T3 sequence (P08172 whole entry): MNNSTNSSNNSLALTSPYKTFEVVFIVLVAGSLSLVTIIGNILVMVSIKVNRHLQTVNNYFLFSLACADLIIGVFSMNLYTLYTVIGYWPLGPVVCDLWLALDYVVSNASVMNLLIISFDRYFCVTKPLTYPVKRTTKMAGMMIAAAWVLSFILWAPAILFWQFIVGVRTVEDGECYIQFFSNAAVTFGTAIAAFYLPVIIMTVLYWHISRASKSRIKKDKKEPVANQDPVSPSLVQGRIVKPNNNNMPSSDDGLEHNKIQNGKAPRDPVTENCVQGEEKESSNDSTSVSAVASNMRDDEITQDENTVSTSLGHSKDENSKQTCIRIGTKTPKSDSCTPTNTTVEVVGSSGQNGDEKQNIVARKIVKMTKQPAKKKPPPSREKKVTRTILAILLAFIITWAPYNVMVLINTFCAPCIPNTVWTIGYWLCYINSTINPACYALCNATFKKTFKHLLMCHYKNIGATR

[4] = target: Muscarinic acetylcholine receptor M3 (Homo sapiens, UniProt P20309); assay: Binding affinity to cloned human muscarinic M3 receptor expressed in CHO cells; assay type: cell-based
[5] = target: T4, Muscarinic acetylcholine receptor M4 (Homo sapiens, UniProt P08173); assay: Binding affinity to cloned human muscarinic M4 receptor expressed in CHO cells; assay type: cell-based; procedure, shortened: as §1
T4 sequence (P08173 whole entry): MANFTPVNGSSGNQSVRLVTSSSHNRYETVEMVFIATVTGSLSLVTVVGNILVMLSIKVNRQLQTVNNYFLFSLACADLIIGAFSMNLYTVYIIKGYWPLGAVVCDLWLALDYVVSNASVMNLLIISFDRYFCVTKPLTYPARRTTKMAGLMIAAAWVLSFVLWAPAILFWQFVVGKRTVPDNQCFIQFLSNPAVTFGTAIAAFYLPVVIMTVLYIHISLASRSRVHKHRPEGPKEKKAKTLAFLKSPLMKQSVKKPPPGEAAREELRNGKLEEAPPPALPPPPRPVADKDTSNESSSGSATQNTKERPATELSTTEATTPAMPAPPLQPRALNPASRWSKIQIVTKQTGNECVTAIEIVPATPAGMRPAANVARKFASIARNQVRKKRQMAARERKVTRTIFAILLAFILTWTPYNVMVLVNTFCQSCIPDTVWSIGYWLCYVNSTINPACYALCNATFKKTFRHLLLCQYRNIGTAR

[6] = target: T5, Muscarinic acetylcholine receptor M1 (Homo sapiens) (UniProt P11229); assay: Agonist potency at muscarinic M1 receptor in rabbit vas deferens; assay type: functional, tissue-based; conditions: Oryctolagus cuniculus, target entry is the homologue from another species
T5 sequence (whole entry): T2 sequence (P11229 whole entry)
Procedure, shortened: (§2)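 Field-stimulated (0.1 ms, 2 Hz, 10-15 V), contractions recorded isometrically after 1 h equilibration. Cumulative dose-response curves against p-Cl-McN-A-343 reference. Antagonists incubated 60 min before the repeat curve. Reported as pD2 (-log ED50) with intrinsic activity, or as pKb.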

[7] = target: T5, Muscarinic acetylcholine receptor M1 (Homo sapiens); assay: Antagonist affinity at muscarinic M1 receptor in rabbit vas deferens; assay type: functional, tissue-based; conditions: Oryctolagus cuniculus, target entry is the homologue from another species; procedure, shortened: as §2
[8] = target: T6, Muscarinic acetylcholine receptor M2 (Homo sapiens) (UniProt P08172); assay: Agonist potency at muscarinic M2 receptor in guinea pig atrium; assay type: functional, tissue-based; conditions: Cavia porcellus; Cardiac atrium; target entry is the homologue from another species
T6 sequence (whole entry): T3 sequence (P08172 whole entry)
Procedure, shortened: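 Guinea pig left atria in PSS at 30 °C, paced by square-wave pulses (1 ms, 1 Hz, 5-10 V). Inotropic force recorded isometrically after 2 h equilibration, with cumulative dose-response curves to arecaidine propargyl ester as reference. Antagonists incubated 60 min after a 30 min wash, then the curve was repeated. Values given as pD2 with intrinsic activity, or as pKb.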

[9] = target: Muscarinic acetylcholine receptor M3 (Cavia porcellus) (UniProt Q8VH26); assay: Agonist potency at muscarinic M3 receptor in guinea pig ileum; assay type: functional, tissue-based
Procedure, shortened: (§3)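 Isolated guinea pig tissue contractions, measured against arecaidine propargyl ester control curves. Agonists: cumulative dose-response curve after a 30 min wash, responses as % of the control maximum. Antagonists: 60 min incubation, then a new agonist curve. Parallel time-control tissues were run. Values expressed as pD2 (-log ED50) with intrinsic activity, or as pKb (-log Kb).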

[10] = target: T7, Muscarinic acetylcholine receptor M4 (Homo sapiens) (UniProt P08173); assay: Antagonist affinity at muscarinic M4 receptor in guinea pig lung strips; assay type: functional; conditions: Cavia porcellus, target entry is the homologue from another species; procedure, shortened: as §3
T7 sequence (whole entry): T4 sequence (P08173 whole entry)

[11] = target: T6, Muscarinic acetylcholine receptor M2 (Homo sapiens); assay: Efficacy of agonist at muscarinic M2 receptor in guinea pig atrium as ratio of Ka/ED50; assay type: functional, tissue-based; conditions: Cavia porcellus; Cardiac atrium; target entry is the homologue from another species
Procedure, shortened: (§4)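 Functional affinity constants (Ka) obtained in the atrium and ileum preparations. Full agonists: Furchgott-Bursztyn method. Partial agonists: Waud method, comparing their concentration-response curves with arecaidine propargyl ester, with equieffective concentrations read graphically. Ka was then related to ED50.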

[12] = target: Muscarinic acetylcholine receptor M3 (Cavia porcellus) (UniProt Q8VH26); assay: Efficacy of agonist at muscarinic M3 receptor in guinea pig ileum as ratio of Ka/ED50; assay type: functional, tissue-based; procedure, shortened: as §4
[13] = target: T7, Muscarinic acetylcholine receptor M4 (Homo sapiens); assay: Agonist potency at muscarinic M4 receptor in guinea pig lung strips; assay type: functional; conditions: Cavia porcellus, target entry is the homologue from another species; procedure, shortened: as §3

Muscarinic acetylcholine receptor M3, sequence (P20309 whole entry): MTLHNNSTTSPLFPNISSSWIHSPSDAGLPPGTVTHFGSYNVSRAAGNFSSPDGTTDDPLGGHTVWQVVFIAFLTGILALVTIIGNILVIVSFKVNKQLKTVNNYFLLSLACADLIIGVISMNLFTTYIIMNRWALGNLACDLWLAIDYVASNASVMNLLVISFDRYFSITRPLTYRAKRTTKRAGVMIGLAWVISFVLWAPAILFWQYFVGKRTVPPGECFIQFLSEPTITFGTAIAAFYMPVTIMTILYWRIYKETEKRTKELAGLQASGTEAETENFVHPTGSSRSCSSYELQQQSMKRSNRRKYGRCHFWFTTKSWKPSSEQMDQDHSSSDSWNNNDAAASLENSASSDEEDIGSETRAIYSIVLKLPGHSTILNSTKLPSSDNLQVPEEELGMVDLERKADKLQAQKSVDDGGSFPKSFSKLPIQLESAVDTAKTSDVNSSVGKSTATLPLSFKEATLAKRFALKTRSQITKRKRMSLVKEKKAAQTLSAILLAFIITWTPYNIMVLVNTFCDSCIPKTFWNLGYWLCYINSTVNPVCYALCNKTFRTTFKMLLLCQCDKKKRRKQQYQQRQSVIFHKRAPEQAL
Muscarinic acetylcholine receptor M3 (Cavia porcellus), sequence (Q8VH26 1-587): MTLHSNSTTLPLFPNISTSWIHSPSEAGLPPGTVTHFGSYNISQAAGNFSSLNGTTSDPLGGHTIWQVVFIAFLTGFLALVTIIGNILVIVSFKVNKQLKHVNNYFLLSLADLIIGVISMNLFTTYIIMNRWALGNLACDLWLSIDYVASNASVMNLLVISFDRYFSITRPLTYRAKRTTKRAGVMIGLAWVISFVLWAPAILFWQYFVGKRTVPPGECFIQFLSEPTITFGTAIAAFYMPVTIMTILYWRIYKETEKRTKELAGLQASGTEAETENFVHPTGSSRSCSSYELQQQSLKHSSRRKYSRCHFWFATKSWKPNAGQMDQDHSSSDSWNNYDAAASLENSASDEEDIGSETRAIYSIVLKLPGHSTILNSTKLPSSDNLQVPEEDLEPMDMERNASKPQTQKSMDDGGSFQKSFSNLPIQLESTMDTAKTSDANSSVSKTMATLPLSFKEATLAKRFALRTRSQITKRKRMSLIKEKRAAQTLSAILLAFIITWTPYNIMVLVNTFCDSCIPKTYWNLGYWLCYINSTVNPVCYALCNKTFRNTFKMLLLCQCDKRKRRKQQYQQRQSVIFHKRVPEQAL

| Compound | Ki [1] [µM] | Ki [2] [µM] | Ki [3] [µM] | Ki [4] [µM] | Ki [5] [µM] | pD2 [6] | pKb [7] | -logKa [8] | Activity [8] | pD2 [8] | -logKa [9] | Activity [9] | pD2 [9] | pKb [10] | Ratio [11] | Ratio [12] | pD2 [13] |
| --- | --- | --- | --- | --- | --- | --- | --- | --- | --- | --- | --- | --- | --- | --- | --- | --- | --- |
| C[N+](C)(C)CC#CCOC(=O)Nc1ccc(Cl)cc1 | 3.8 | 1.95 | 3.24 | 2.4 | 9.12 | 6.33 | – | – | – | – | – | – | – | – | – | – | – |
| C[C@@H]1O[C@H]([C@@H]2CCC[N+]2(C)C)C[S@@+]1[O-] | 33.9 | 93.3 | 15.5 | 33.9 | 46.8 | – | < 5 | 4.64 | 0.56 | 6.37 | 4.59 | 0.54 | 4.62 | < 5 | 58 | 1 | – |
| C#CCOC(=O)C1=CCCN(C)C1 [ARECAIDINE PROPARGYL ESTER] | 0.933 | 1.23 | 0.0871 | 0.851 | 0.977 | 7.14 | – | – | 1 | 8.67 | – | 1 | 7.64 | – | – | – | 5.56 |
